Data set [1] in a line: Selectivity index, ratio of IC50 for african green monkey (Cercopithecus aethiops) Vero cells to IC50 for chloroquine-sensitive Plasmodium falciparum D6. In kind it is toxicity, cell-based. The following applies: read-out: Ratio IC50.
Another data set relates to KB. The data set is described as follows: Cytotoxicity against human KB cells after 48 hrs by neutral red staining. In kind it is functional, cell-based. The method in brief: (§1)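 Human tumour lines: SK-MEL (malignant melanoma), KB (epidermal carcinoma), BT-549 (ductal carcinoma) and SK-OV-3 (ovary carcinoma). Compounds tested up to a maximum of 10 µg/mL, with doxorubicin as reference. IC50 given in µg/mL as mean ± SEM of three determinations.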

The subject of another data set is Vero. The data set is described as follows: Cytotoxicity against african green monkey kidney Vero cells. In kind it is cell-based. The following applies: Chlorocebus sabaeus.
The nature of data set [2]: Inhibition of protein biosynthesis in mouse Krebs cells assessed as renilla luciferase activity at 2 uM after 1 hr by translation assay relative to control. Format: functional. The method in brief:
(§2)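 In vitro Krebs cell translation system read by firefly and renilla luciferase. Compounds at 10 or 2 µM; anisomycin 10 µM as reference and 0.5% DMSO as vehicle control. Values are average luciferase activity relative to control.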

The subject of data set [3] is HeLa. The data set can be described thus: Inhibition of protein synthesis in human HeLa cells assessed as translation at 2 uM by [35S]methionine metabolic labeling study. In kind it is functional. Also on record: scale not given: the % may be the effect or the level left.
A short description of data set [4]: Specific index, ratio of IC50 for human HL60 cells to MIC for LFA1/ICAM1. In kind it is functional, HL-60. The method in brief:
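Index calculated as XTT-assay IC50 (µg/mL) divided by the MIC from the LFA-1/ICAM-1-mediated aggregation primary screen (µg/mL). XTT IC50 values are given as mean ± SEM of three determinations.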

The subject of data set [5] is HeLa. The data set can be described thus: Inhibition of protein synthesis in human HeLa cells at 2 uM by [35S]methionine metabolic labeling study. Format: functional.
A short description of data set [6]: Inhibition of protein biosynthesis in mouse Krebs cells assessed as firefly luciferase activity at 0.4 uM after 1 hr by translation assay relative to control. Format: functional. The essentials:
(§3)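 In vitro Krebs cell-extract translation system with firefly and Renilla luciferase read-outs, reported as average relative luciferase values. Compounds were tested at fixed concentrations (0.4–10 µM). DMSO (0.5%) served as vehicle control.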

Data set [7] relates to HeLa. The data set can be described thus: Inhibition of translation in human HeLa cells at 2 uM by 35S-methionine metabolic labeling study. Format: functional, cell-based.
In data set [8] the target is Intercellular adhesion molecule (ICAM-1), Integrin alpha-L/beta-2 (Homo sapiens) (UniProt P20701+P05362+P05107). The data set is described as follows: Inhibition of LFA1/ICAM1-mediated HL60 cell aggregation. In kind it is cell-based. As to conditions: HL-60. The essentials: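 Primary screen for LFA-1/ICAM-1-mediated cell aggregation run together with an XTT cell-proliferation read-out. Aggregation potency is reported as a minimum inhibitory concentration in µg/mL.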

Data set [9] deals with HeLa. The data set is described as follows: Inhibition of translation in human HeLa cells at 0.4 uM by 35S-methionine metabolic labeling study. In kind it is functional, cell-based.
Data set [10] is described as follows: Inhibition of protein biosynthesis in mouse Krebs cells assessed as renilla luciferase activity at 0.4 uM after 1 hr by translation assay relative to control. Format: functional. The method in brief: as §3
Data set [11] can be described thus: Selectivity index, ratio of IC50 for african green monkey (Cercopithecus aethiops) Vero cells to IC50 for chloroquine-resistant Plasmodium falciparum W2. Format: toxicity, cell-based. The following applies: read-out: Ratio IC50.
For another data set, the system named is CHO. The data set is described as follows: Cytotoxicity against CHO cells transfected with ICAM1 by MTT assay. As to conditions: Cricetulus griseus. Format: cell-based. The method in brief:
(§4)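 MTT viability assay, run on CHO-ICAM-1 cells and, separately, on RAW 264.7 cells. IC50 in µg/mL, mean ± SEM of three determinations.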

The test system of another data set is Leishmania donovani. The data set can be described thus: Antileishmanial activity against Leishmania donovani promastigotes after 48 hrs by alamar blue assay. In kind it is functional, organism-based.
The next data set deals with HL-60. The data set is described as follows: Cytotoxicity against human HL60 cells by XTT assay. In kind it is cell-based. The essentials:
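XTT proliferation read-out combined with the primary assay for inhibitors of LFA-1/ICAM-1-mediated cell aggregation. IC50 in µg/mL, mean ± SEM of three determinations.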

The subject of another data set is BT-549. The data set is described as follows: Cytotoxicity against human BT549 cells after 48 hrs by neutral red staining. In kind it is functional, cell-based. The following applies: BT-549, 48 h. The essentials: as §1
In a further data set the test system is SK-OV-3. The data set can be described thus: Cytotoxicity against human SKOV3 cells after 48 hrs by neutral red staining. Format: functional, cell-based. As to conditions: SK-OV-3, 48 h. The method in brief: as §1
Data set [12] relates to Plasmodium falciparum. The data set can be described thus: Antimalarial activity against chloroquine-sensitive Plasmodium falciparum D6 by LDH assay. In kind it is functional, organism-based.
The test system of the next data set is SK-MEL. The data set can be described thus: Cytotoxicity against human SK-MEL cells after 48 hrs by neutral red staining. In kind it is functional, cell-based. The method in brief: as §1
Data set [13] can be described thus: Inhibition of protein biosynthesis in mouse Krebs cells assessed as firefly luciferase activity at 2 uM after 1 hr by translation assay relative to control. Format: functional. The essentials: as §2
Data set [14] deals with RAW264.7. The data set can be described thus: Inhibition of iNOS production in LPS-activated mouse RAW264.7 cells after 20 hrs. In kind it is functional, cell-based. As to conditions: RAW264.7, 20 h. The method in brief: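 iNOS assay in RAW 264.7 cells, with L-NMMA, APDC and dexamethasone as reference inhibitors. IC50 in µg/mL, mean ± SEM of three determinations.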
In data set [15] the test system is Plasmodium falciparum. The data set is described as follows: Antimalarial activity against chloroquine-resistant Plasmodium falciparum W2 by LDH assay. In kind it is functional, organism-based.
Data set [16] has as its target Intercellular adhesion molecule (ICAM-1), Integrin alpha-L/beta-2 (Homo sapiens, UniProt P05107+P05362+P20701). The data set can be described thus: Inhibition of LFA1/ICAM1-mediated adhesion of HL60 cells to CHO-ICAM1 cells. Format: cell-based, HL-60. The essentials: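 Secondary LFA-1/ICAM-1-mediated adhesion assay using HL-60 cells and CHO-ICAM-1 cells, with cytochalasin B as standard. IC50 in µg/mL, mean ± SEM of three determinations.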

In data set [17] the test system is RAW264.7. The data set can be described thus: Cytotoxicity against mouse RAW264.7 cells after 2 days by MTT assay. In kind it is cell-based. The following applies: RAW264.7, 48 h. The method in brief: as §4
The nature of data set [18]: Inhibition of protein biosynthesis in mouse Krebs cells assessed as renilla luciferase activity at 10 uM after 1 hr by translation assay relative to control. Format: functional. The essentials:
as §2

The nature of data set [19]: Inhibition of protein biosynthesis in mouse Krebs cells assessed as firefly luciferase activity at 10 uM after 1 hr by translation assay relative to control. In kind it is functional. The essentials:
as §2

Data set [20] concerns HeLa. The data set is described as follows: Inhibition of protein synthesis in human HeLa cells at 10 uM by [35S]methionine metabolic labeling study. Format: functional.
The test system of data set [21] is HeLa. The data set can be described thus: Inhibition of translation in human HeLa cells at 10 uM by 35S-methionine metabolic labeling study. In kind it is functional, cell-based.
Data set [22] has as its system HeLa. The data set is described as follows: Inhibition of protein synthesis in human HeLa cells assessed as translation at 10 uM by [35S]methionine metabolic labeling study. Also on record: scale not given: the % may be the effect or the level left. Format: functional.

The results in this text go back to ChEMBL document CHEMBL1151198, “A new antimalarial quassinoid from Simaba orinocensis” (J Nat Prod, 2004).

SMILES strings stand for the structures. Converted amounts (≈) assume the structure as drawn. The source made the active and inactive calls. No cut-off for these calls is given here.

Intercellular adhesion molecule (ICAM-1), Integrin alpha-L/beta-2, sequence (P20701 whole entry): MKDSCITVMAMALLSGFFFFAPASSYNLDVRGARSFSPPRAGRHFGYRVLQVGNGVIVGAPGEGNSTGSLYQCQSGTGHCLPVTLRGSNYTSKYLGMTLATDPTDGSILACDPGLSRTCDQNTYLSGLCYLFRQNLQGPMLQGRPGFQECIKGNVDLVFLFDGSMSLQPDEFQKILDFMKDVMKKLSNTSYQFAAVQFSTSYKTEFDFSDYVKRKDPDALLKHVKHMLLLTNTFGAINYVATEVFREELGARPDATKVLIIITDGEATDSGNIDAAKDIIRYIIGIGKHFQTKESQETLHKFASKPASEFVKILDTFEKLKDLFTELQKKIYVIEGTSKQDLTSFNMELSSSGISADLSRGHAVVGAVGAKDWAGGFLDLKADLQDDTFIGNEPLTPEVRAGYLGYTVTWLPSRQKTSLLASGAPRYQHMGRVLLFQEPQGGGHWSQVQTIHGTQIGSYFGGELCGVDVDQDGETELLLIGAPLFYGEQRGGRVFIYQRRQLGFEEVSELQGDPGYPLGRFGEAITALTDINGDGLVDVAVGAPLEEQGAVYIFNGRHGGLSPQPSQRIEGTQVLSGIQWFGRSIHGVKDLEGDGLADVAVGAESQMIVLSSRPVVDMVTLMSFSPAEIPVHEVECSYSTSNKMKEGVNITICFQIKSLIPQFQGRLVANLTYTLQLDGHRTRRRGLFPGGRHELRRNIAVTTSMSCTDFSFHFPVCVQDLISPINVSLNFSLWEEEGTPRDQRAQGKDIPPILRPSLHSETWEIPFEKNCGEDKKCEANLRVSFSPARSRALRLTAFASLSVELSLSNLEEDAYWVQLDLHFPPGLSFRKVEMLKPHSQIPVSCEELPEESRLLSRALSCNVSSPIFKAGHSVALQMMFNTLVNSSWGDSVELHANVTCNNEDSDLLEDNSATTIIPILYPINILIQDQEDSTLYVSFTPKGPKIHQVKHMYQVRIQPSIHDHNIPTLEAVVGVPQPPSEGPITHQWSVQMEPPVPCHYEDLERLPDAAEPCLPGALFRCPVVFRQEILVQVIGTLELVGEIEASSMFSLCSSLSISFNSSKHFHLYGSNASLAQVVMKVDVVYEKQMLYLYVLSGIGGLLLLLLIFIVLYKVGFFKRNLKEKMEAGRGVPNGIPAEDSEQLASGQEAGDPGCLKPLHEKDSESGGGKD
Intercellular adhesion molecule (ICAM-1), Integrin alpha-L/beta-2, sequence (P05362 whole entry): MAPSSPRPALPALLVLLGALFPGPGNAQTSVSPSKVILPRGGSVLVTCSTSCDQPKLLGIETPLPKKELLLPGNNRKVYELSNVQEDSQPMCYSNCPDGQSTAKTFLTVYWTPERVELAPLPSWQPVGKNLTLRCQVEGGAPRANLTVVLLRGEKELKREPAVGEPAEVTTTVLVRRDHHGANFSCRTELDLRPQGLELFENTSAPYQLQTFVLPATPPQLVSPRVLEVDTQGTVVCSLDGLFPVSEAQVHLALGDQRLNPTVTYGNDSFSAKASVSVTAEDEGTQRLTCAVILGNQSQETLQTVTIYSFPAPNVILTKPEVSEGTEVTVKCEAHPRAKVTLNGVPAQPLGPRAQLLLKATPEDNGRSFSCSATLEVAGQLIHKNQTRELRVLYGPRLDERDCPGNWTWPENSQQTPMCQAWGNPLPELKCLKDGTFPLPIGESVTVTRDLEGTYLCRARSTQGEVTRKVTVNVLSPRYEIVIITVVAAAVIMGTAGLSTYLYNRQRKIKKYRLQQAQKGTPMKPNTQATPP
Intercellular adhesion molecule (ICAM-1), Integrin alpha-L/beta-2, sequence (P05107 whole entry): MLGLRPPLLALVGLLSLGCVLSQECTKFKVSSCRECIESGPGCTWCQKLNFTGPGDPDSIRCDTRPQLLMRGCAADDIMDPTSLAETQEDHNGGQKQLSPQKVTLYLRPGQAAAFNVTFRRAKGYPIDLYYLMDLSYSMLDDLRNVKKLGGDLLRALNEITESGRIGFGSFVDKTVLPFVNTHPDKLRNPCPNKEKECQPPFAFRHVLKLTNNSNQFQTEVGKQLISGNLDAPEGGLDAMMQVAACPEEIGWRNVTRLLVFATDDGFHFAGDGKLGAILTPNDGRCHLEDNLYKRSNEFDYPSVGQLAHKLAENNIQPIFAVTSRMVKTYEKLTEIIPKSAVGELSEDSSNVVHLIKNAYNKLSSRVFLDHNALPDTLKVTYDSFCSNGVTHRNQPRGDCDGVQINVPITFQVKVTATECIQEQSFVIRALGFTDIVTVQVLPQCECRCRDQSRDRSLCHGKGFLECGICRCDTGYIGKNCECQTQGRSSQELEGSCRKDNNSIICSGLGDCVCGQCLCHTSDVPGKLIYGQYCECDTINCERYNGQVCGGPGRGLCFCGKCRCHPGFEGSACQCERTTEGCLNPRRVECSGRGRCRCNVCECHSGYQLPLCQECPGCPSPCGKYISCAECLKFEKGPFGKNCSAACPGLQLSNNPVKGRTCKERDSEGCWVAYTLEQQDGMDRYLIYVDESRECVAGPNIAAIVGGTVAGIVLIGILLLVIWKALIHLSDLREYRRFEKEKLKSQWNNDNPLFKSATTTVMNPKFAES

In the case of `CC[C@@H](C)C(=O)O[C@H]1C(=O)O[C@@H]2C[C@H]3C(C)=CC(=O)[C@@H](O)[C@]3(C)[C@H]3[C@@H](O)[C@H](O)[C@]4(C)OC[C@]32[C@@H]14` [SIMALIKALACTONE D], the selectivity ratio is 750 in data set [1] and 613 in [11]. For the same compound, the IC50 came to 1 µg/mL (≈ 2.09 µM) in the data set on KB; 2.3 µg/mL (≈ 4.81 µM) in the data set on Vero; 0.032 µg/mL (≈ 0.0669 µM) in the data set on CHO; 0.035 µg/mL (≈ 0.0731 µM) with Leishmania donovani; 0.025 µg/mL (≈ 0.0522 µM) in the data set with HL-60; 0.3 µg/mL (≈ 0.627 µM) in the data set with BT-549. For the same compound, the IC50 is 0.3 µg/mL (≈ 0.627 µM) in the data set on SK-OV-3; 0.003 µg/mL (≈ 0.00627 µM) in the data set on Plasmodium falciparum [12]; 0.28 µg/mL (≈ 0.585 µM) in the data set with SK-MEL; 0.76 µg/mL (≈ 1.59 µM) in the data set on RAW264.7 [14]; 0.00367 µg/mL (≈ 0.00767 µM) with Plasmodium falciparum [15]; more than 52.2 µM in data set [16]. It took 0.08 µg/mL (≈ 0.167 µM) to reach half-maximal inhibition in the data set with RAW264.7 [17] (IC50). Moreover, the Activity in data set [2] worked out at 0.09; in the data set on HeLa [3], 1.5%; in [6], 0.17; in data set [10] it was 0.25; in [13] it was 0.05. In data set [4], the Ratio worked out at 2.5. Besides, testing at 2 µM in the data set with HeLa [5] gave an inhibition of 98.5%. Besides, the outcome with HeLa [7] and in the data set with HeLa [9] was Active. The MIC in data set [8] stood at 0.01 µg/mL (≈ 0.0209 µM). This compound also yielded an IC90 in the data set on Leishmania donovani of 0.2 µg/mL (≈ 0.418 µM).
As for `COc1ccc(C[C@H]2NC[C@H](O)[C@H]2OC(C)=O)cc1` [ANISOMYCIN], the results for the Activity (in data set [18]; in data set [19]; with HeLa [22]) were less than 0.01, less than 0.01 and 0%, respectively. At 10 µM the inhibition in the data set on HeLa [20] was 98.5%. Moreover, the outcome in the data set on HeLa [21] was Active.
